Measurements: ChEMBL document CHEMBL2385063, “Identification of 2-(2-(1-naphthoyl)-8-fluoro-3,4-dihydro-1H-pyrido[4,3-b]indol-5(2H)-yl)acetic acid (setipiprant/ACT-129968), a potent, selective, and orally bioavailable chemoattractant receptor-homologous molecule expressed on Th2 cells (CRTH2) antagonist” (J Med Chem, 2013)
Converted amounts (≈) assume the structure as drawn. The source made the active and inactive calls. The rule behind the calls is not given here.

Tests used:
[1] = target: Cytochrome P450 2D6 (Homo sapiens, UniProt P10635); experiment: Inhibition of CYP2D6 in human liver microsomes assessed as dextromethorphan O-demethylation by LC-MS/MS analysis; format: ADME, Microsome
[2] = Solubility of the compound in aqueous buffer at pH 7; format: physicochemical
In short: (§1)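 Compound was stirred in water, 60 mM citrate buffer pH 4 or 70 mM phosphate buffer pH 7 at 300 rpm, 25 °C, for 24 h. The mixture was filtered, and the filtrate concentration was measured by HPLC-UV at 250 nm against a calibration curve.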

[3] = target: Cytochrome P450 3A4 (Homo sapiens, UniProt P08684); experiment: Inhibition of CYP3A4 in human liver microsomes assessed as midazolam-1'-hydroxylation by LC-MS/MS analysis; format: ADME, Microsome
[4] = Intrinsic clearance in human liver microsomes measured per mg of protein at 1 uM by LC/MS-MS analysis; format: ADME, Microsome; settings: read-out: CLH
[5] = n-octanol-KH2PO4-Na2HPO4 buffer partition coefficient, log D of the compound at pH 7.4 by shake flask method; format: physicochemical
[6] = Elimination half life in Sprague-Dawley rat plasma at 1 mM by HR-LC-MS analysis; format: ADME, cell-free; settings: read-out: beta t1/2
[7] = Half life in simulated gastric fluid at 2 uM by LC-MS analysis; format: physicochemical
In short: (§2)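 Compounds were incubated in simulated gastric fluid for 1 h or simulated intestinal fluid for 4 h. Unchanged parent was quantified by LC-MS.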

[8] = Intrinsic clearance in rat hepatocytes measured per 10^6 cells at 1 uM by LC/MS-MS analysis; format: ADME, cell-based, Hepatocyte; settings: read-out: CLH
[9] = Half life in simulated intestinal fluid at 2 uM by LC-MS analysis; format: physicochemical; in short: as §2
[10] = target: T1, Prostaglandin D2 receptor 2 (Homo sapiens) (UniProt Q9Y5Y4); experiment: Selectivity factor, ratio of IC50 for recombinant human CRTH2 receptor in presence of human serum albumin to IC50 for recombinant human CRTH2 receptor in absence of human serum albumin
T1 sequence (whole entry): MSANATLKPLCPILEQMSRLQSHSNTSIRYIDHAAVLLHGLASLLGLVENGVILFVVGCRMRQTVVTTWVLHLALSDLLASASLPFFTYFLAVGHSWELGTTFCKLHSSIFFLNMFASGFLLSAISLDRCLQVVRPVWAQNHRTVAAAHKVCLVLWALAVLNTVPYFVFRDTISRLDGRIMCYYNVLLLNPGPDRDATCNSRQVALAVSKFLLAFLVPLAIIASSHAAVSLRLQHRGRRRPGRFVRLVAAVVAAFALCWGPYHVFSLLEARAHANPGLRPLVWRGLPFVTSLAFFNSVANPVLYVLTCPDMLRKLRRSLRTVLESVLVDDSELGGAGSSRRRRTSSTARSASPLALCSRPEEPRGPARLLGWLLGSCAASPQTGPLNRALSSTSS
In short: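 Competitive [³H]PGD₂ (2.5 nM) displacement on membranes from HEK-293 cells stably expressing hCRTh2. Buffer C was 50 mM Tris, pH 7.4, 100 mM NaCl, 1 mM EDTA and 0.1% BSA, run with or without 0.5% HSA. Membrane was 80 μg protein/well, incubated 90 min at room temperature, then filtered and counted by scintillation. Nonspecific binding was taken with 10 μM PGD₂. f_HSA = IC₅₀(HSA)/IC₅₀(buffer).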

[11] = Elimination half life in human plasma at 1 mM by HR-LC-MS analysis; format: ADME, cell-free; settings: read-out: beta t1/2
[12] = Protein binding in plasma (unknown origin); format: ADME, cell-free; settings: read-out: PPB
[13] = target: T2, Prostaglandin D2 receptor 2 (Homo sapiens, UniProt Q9Y5Y4); experiment: Antagonist activity at CRTH2 receptor in human eosinophils assessed as inhibition of PGD2-induced cell shape change incubated for 10 mins prior to PGD2 induction measured after 5 mins by FACS flow cytometric analysis in presence of human plasma
T2 sequence (Q9Y5Y4 whole entry): T1 sequence (whole entry)

[14] = target: Cytochrome P450 2C9 (Homo sapiens, UniProt P11712); experiment: Inhibition of CYP2C9 in human liver microsomes assessed as diclofenac 4'-hydroxylation by LC-MS/MS analysis; format: ADME, Microsome
[15] = target: T3, Chemoattractant receptor-homologous molecule expressed on Th2 cells (Cavia porcellus) (UniProt Q56D28); experiment: Partial agonist activity at guinea pig CRTH2 receptor assessed as calcium flux by cell-based FLIPR assay; format: functional
T3 sequence (whole entry): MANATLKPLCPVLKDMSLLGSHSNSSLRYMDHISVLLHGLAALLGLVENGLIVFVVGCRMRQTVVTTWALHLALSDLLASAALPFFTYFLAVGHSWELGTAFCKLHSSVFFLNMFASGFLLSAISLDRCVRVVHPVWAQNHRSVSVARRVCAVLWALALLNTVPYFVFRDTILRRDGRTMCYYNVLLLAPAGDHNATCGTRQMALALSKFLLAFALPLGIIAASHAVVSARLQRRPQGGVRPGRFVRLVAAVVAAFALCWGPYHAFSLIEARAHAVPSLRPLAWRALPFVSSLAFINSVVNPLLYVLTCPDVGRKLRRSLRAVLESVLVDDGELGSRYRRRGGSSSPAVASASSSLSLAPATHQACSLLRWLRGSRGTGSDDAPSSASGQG

[16] = Solubility of the compound in aqueous buffer at pH 4; format: physicochemical; in short: as §1
[17] = Intrinsic clearance in rat liver microsomes measured per mg of protein at 1 uM by LC/MS-MS analysis; format: ADME, Microsome; settings: read-out: CLH
[18] = target: T2, Prostaglandin D2 receptor 2; experiment: Antagonist activity at CRTH2 receptor in human eosinophils assessed as inhibition of PGD2-induced cell shape change incubated for 1 hr prior to PGD2 induction measured after 5 mins by FACS flow cytometric analysis in presence of human plasma; settings: in the assay text read “incubated for 10 mins” for “incubated for 1 hr”
In short: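 Polymorphonuclear cells isolated from healthy-donor blood on a Polymorphprep gradient (500g, 30 min), erythrocytes lysed hypotonically. Cells stained 1 h with CD49d-APC, mixed with human plasma, preincubated with antagonist, then stimulated with 15 nM PGD2 for 5 min at 37 °C. Fixed in cold 1% paraformaldehyde. Eosinophils gated by CD49d/SSC; activation read as % cells with raised forward scatter.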

Sequence of Cytochrome P450 2D6 (P10635 whole entry): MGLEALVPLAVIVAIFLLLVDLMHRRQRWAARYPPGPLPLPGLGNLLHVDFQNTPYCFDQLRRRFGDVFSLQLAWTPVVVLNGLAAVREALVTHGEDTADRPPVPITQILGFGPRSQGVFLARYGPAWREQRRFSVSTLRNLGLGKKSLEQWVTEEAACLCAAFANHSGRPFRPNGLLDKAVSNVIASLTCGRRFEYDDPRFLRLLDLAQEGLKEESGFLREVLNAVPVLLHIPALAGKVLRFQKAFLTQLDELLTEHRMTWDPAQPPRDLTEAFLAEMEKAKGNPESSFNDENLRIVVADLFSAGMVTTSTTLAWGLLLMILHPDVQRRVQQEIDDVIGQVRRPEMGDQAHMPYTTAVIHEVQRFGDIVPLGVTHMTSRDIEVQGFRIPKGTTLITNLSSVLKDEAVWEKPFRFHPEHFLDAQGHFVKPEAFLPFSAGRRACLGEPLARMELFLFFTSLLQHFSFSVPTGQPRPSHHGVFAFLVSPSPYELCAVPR
Sequence of Cytochrome P450 3A4 (P08684 whole entry): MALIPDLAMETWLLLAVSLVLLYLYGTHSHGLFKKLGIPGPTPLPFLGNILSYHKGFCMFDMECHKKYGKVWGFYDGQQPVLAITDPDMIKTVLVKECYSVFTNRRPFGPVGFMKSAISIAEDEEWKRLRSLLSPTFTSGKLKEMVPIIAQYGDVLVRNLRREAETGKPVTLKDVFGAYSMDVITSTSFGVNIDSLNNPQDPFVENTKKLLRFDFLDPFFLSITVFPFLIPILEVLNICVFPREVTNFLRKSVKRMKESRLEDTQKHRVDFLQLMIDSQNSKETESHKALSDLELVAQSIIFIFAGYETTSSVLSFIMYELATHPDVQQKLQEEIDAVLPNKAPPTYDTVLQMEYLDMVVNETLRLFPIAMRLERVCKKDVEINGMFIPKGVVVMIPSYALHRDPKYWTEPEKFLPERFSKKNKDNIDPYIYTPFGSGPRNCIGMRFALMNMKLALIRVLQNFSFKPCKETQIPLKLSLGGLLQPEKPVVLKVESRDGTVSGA
Sequence of Cytochrome P450 2C9 (P11712 whole entry): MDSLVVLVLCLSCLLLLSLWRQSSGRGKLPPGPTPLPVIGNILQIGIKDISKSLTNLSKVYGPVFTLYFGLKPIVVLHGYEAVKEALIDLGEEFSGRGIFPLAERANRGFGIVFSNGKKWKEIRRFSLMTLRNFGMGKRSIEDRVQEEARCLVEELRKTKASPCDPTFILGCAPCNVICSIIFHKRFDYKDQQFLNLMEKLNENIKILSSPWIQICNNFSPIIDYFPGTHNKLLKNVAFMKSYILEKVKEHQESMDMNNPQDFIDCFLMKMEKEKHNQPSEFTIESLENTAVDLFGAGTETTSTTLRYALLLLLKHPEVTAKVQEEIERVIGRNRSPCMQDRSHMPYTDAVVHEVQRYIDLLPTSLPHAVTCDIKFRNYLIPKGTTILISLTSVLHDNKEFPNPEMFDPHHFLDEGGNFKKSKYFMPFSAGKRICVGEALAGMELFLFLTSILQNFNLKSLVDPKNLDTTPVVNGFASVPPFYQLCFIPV

Structure (SMILES) | IC50 [1] | solubility [2] | IC50 [3] | microsomal CLint at 1 µM [4] | logD [5] | half-life [6] | half-life at 2 µM [7] | hepatocyte CLint at 1 µM [8] | half-life at 2 µM [9] | Ratio IC50 [10] | half-life [11] | fraction unbound [12] | IC50 [13] | IC50 [14] | Activity [15] | solubility [16] | microsomal CLint at 1 µM [17] | IC50 [18]
O=C(O)Cn1c2c(c3ccccc31)CN(C(=O)c1cccc3ccccc13)CC2 | > 50 µM | 830 µg/mL (≈ 2160 µM) | > 50 µM | < 4 µL/min/mg | 0.2 | > 240 min | > 60 min | 1.5 µL/min/1e6 cells | > 240 min | 47 | > 240 min | < 0.03 | 1120 nM | 40 µM | Active | 90 µg/mL (≈ 234 µM) | 36 µL/min/mg | 
O=C(O)Cn1c2c(c3cc(F)ccc31)CN(C(=O)c1cccc3ccccc13)CC2 [SETIPIPRANT] | > 50 µM | 880 µg/mL (≈ 2190 µM) | > 50 µM | 5 µL/min/mg | 0.1 | > 240 min | > 60 min | 3.1 µL/min/1e6 cells | > 240 min | 57 | > 240 min | < 0.03 |  | > 50 µM | Active | 90 µg/mL (≈ 224 µM) | 5 µL/min/mg | 235 nM
O=C(O)Cn1c2c(c3cc(F)ccc31)CN(C(=O)c1cccc(Cl)c1)CC2 | > 50 µM | 1000 µg/mL (≈ 2590 µM) | > 50 µM | < 4 µL/min/mg | -0.3 | > 240 min | > 60 min | 1.9 µL/min/1e6 cells | > 240 min | 7 | > 240 min | < 0.03 |  | > 50 µM | Active | 140 µg/mL (≈ 362 µM) | < 4 µL/min/mg | 60 nM
